Reference: ChEMBL document CHEMBL4261537, “Synthesis and pharmacological evaluation of multi-functional homoisoflavonoid derivatives as potent inhibitors of monoamine oxidase B and cholinesterase for the treatment of Alzheimer's disease” (Medchemcomm, 2017)

How the values were obtained:
Cholinesterase [1] = molecular target: T1, Cholinesterase (Equus caballus, UniProt P81908); assay: Inhibition of equine serum BuChE using S-butyrylthiocholine iodide as substrate preincubated for 5 mins followed by substrate addition measured at 1 to 3 mins time interval by Ellman's method; format: ADME
Homo sapiens [2] = organism: Homo sapiens; assay: Selectivity index, ratio of IC50 for recombinant human MAO-A to IC50 for recombinant human MAO-B
Acetylcholinesterase [3] = molecular target: Acetylcholinesterase (Homo sapiens, UniProt P22303); assay: Inhibition of human erythrocytes AChE using acetylthiocholine iodide as substrate preincubated for 5 mins followed by substrate addition measured at 1 to 3 mins time interval by Ellman's method
Homo sapiens [4] = organism: Homo sapiens; assay: Selectivity index, ratio of IC50 for human serum BuChE to IC50 for human erythrocytes AChE
Cholinesterase [5] = molecular target: T2, Cholinesterase (Homo sapiens, UniProt P06276); assay: Inhibition of human serum BuChE using S-butyrylthiocholine iodide as substrate preincubated for 5 mins followed by substrate addition measured at 1 to 3 mins time interval by Ellman's method; format: ADME
Acetylcholinesterase [6] = molecular target: Acetylcholinesterase (Electrophorus electricus, UniProt O42275); assay: Inhibition of electric eel AChE using acetylthiocholine iodide as substrate preincubated for 5 mins followed by substrate addition measured at 1 to 3 mins time interval by Ellman's method
[7] = Selectivity index, ratio of IC50 for equine serum BuChE to IC50 for electric eel AChE
[8] = molecular target: T3, Amine oxidase [flavin-containing] B (Homo sapiens, UniProt P27338); assay: Inhibition of recombinant human MAO-B assessed as reduction in H2O2 production using p-tyramine as substrate preincubated for 15 mins followed by substrate addition by Amplex red reagent based fluorescence assay
T3 sequence (P27338 whole entry): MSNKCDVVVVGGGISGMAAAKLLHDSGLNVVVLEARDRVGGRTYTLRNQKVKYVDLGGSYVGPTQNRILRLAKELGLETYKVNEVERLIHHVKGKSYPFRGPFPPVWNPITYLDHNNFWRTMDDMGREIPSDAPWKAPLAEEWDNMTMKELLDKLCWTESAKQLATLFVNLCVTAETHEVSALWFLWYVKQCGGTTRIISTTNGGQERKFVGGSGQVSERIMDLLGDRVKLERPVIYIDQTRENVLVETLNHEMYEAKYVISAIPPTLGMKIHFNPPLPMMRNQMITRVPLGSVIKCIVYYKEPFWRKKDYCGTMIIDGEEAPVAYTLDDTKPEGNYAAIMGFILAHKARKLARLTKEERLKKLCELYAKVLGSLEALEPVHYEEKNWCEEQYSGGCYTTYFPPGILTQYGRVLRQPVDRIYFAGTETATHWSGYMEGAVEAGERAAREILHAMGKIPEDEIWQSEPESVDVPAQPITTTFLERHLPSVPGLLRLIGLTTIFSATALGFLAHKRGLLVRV
How it was run: (§1)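 Human MAO-A or MAO-B, each set to the same control reaction velocity. Preincubated with compound 15 min at 37°C in the dark, in sodium phosphate buffer with DMSO. Then 200 μM Amplex Red (final) added with 1 U/mL HRP and 1 mM p-tyramine. Run in triplicate, mean ± SD.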

[9] = molecular target: T4, Amine oxidase [flavin-containing] A (Homo sapiens, UniProt P21397); assay: Inhibition of recombinant human MAO-A assessed as reduction in H2O2 production using p-tyramine as substrate preincubated for 15 mins followed by substrate addition by Amplex red reagent based fluorescence assay
T4 sequence (P21397 whole entry): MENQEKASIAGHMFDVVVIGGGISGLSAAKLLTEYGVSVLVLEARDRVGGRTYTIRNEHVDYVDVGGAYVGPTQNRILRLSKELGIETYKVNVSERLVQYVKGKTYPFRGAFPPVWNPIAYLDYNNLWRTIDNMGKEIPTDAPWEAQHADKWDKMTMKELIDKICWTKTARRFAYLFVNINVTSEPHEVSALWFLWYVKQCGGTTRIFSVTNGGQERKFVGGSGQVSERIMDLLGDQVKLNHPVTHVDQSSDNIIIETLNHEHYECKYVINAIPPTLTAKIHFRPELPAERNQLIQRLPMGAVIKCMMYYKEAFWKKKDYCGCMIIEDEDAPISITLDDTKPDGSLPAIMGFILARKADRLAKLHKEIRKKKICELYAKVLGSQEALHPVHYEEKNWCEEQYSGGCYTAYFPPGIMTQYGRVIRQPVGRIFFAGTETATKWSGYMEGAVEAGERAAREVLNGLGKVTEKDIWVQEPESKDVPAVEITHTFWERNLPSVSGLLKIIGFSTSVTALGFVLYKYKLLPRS

[10] = molecular target: T4, Amine oxidase [flavin-containing] A; assay: Inhibition of recombinant human MAO-A assessed as reduction in H2O2 production at 100 uM using p-tyramine as substrate preincubated for 15 mins followed by substrate addition by Amplex red reagent based fluorescence assay
How it was run: as §1, with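 “p-tyramine. Resorufin fluorescence read at 37°C (ex 545/em 590 nm), background from enzyme-free wells subtracted.” for “p-tyramine.”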

Cholinesterase [11] = molecular target: T2, Cholinesterase; assay: Inhibition of human serum BuChE at 100 uM using S-butyrylthiocholine iodide as substrate preincubated for 5 mins followed by substrate addition measured at 1 to 3 mins time interval by Ellman's method
How it was run: (§2)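 Ellman assay: compound diluted in 50 mM Tris-HCl pH 8.0 with 0.1 M NaCl, 0.02 M MgCl2 (DMSO 1%). Preincubated 5 min at 37°C with 1.5 mM DTNB and BuChE (0.12 U/mL in Tris with 0.1% BSA); 15 mM S-butyrylthiocholine iodide added; absorbance at 405 nm read at 0, 1, 2, 3 min.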

Cholinesterase [12] = molecular target: T1, Cholinesterase; assay: Inhibition of equine serum BuChE at 100 uM using S-butyrylthiocholine iodide as substrate preincubated for 5 mins followed by substrate addition measured at 1 to 3 mins time interval by Ellman's method; settings: horse; how it was run: as §2

T2 sequence (P06276 whole entry): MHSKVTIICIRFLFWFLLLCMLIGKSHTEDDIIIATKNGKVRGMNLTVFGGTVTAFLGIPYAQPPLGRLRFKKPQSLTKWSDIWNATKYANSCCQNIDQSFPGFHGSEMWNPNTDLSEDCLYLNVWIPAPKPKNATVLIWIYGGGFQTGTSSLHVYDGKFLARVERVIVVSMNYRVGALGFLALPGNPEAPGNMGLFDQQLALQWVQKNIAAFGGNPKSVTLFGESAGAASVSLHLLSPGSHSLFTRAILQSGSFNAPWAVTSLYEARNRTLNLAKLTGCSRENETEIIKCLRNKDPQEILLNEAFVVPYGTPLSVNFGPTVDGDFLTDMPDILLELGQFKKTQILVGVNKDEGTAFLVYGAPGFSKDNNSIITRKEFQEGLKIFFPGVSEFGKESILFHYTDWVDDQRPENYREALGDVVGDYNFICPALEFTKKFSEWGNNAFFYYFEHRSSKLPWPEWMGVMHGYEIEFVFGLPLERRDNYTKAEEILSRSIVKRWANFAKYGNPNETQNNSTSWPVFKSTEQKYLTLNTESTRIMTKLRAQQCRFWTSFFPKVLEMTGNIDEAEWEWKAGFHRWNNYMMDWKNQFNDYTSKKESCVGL
Sequence of Acetylcholinesterase (Homo sapiens, UniProt P22303) (P22303 whole entry): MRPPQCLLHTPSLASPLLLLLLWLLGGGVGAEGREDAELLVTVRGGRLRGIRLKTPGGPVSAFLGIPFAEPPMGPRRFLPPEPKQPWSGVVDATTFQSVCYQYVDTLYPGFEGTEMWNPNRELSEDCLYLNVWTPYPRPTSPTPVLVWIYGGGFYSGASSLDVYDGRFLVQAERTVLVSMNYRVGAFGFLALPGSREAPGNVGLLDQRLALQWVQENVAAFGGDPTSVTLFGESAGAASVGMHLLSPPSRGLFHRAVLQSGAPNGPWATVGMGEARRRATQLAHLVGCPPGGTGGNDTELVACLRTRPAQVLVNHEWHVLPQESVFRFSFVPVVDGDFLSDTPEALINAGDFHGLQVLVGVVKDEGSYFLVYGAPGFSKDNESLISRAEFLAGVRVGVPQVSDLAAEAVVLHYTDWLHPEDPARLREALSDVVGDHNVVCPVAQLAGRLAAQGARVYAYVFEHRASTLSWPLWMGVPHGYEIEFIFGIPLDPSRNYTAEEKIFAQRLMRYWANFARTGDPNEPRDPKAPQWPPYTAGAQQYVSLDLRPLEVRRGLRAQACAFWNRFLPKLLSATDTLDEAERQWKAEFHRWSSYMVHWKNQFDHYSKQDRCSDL
Sequence of Acetylcholinesterase (Electrophorus electricus, UniProt O42275) (O42275 whole entry): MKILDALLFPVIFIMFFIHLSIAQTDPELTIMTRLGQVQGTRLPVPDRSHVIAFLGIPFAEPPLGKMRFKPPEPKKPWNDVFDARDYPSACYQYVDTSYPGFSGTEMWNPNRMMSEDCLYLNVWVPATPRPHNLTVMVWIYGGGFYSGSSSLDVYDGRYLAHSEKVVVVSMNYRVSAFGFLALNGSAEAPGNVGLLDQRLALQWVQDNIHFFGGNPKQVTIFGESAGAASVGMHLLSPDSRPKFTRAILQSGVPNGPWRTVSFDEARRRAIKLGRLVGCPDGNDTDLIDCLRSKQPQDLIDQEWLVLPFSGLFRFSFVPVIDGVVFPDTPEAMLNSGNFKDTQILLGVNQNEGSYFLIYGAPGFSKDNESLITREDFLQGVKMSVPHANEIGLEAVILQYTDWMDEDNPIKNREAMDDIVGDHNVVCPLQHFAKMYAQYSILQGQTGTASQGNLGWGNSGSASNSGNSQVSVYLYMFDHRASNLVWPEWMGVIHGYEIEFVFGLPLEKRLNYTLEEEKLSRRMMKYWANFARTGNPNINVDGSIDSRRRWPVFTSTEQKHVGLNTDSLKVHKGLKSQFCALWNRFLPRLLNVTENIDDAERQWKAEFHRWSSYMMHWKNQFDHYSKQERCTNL
T1 sequence (P81908 whole entry): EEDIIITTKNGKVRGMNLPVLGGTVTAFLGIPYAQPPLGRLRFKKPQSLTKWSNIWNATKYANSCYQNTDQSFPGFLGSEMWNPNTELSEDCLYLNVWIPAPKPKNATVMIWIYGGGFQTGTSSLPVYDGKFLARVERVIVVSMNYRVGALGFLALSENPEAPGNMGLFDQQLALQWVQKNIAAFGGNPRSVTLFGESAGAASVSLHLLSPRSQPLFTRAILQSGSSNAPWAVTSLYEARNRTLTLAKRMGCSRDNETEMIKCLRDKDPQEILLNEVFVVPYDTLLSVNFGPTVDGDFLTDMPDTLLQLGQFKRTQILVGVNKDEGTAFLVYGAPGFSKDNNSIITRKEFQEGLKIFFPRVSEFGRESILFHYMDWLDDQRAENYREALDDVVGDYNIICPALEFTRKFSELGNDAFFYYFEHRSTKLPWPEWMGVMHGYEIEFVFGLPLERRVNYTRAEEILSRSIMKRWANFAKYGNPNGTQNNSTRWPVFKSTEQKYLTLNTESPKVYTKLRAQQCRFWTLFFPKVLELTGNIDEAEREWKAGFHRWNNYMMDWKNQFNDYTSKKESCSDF

Row | SMILES | IC50 (Cholinesterase [1]) [µM] | Ratio IC50 (Homo sapiens [2]) | IC50 (Acetylcholinesterase [3]) [µM] | Ratio IC50 (Homo sapiens [4]) | IC50 (Cholinesterase [5]) [µM] | IC50 (Acetylcholinesterase [6]) [µM] | Ratio IC50 [7] | IC50 [8] [µM] | IC50 [9] [µM] | inhibition (INH) [10] | inhibition (INH) (Cholinesterase [11]) | inhibition (INH) (Cholinesterase [12])
1 | CN(C)CCOc1cccc(/C=C2\COc3ccccc3C2=O)c1 | 8.37 | 66.5 | 1.41 | 3.15 | 4.44 | 1.04 | 8.05 | 0.571 | 38 |  |  | 
2 | CN(C)CCCCOc1ccc(/C=C2\COc3ccccc3C2=O)cc1 | 18.9 | > 132 |  |  |  | 12.3 | 1.54 | 0.756 |  | Not Active |  | 
3 | CN(CCOc1ccc(/C=C2\COc3ccccc3C2=O)cc1)Cc1ccccc1 | 41.5 | > 43.8 |  |  |  | 19.3 | 2.14 | 2.28 |  | Not Active |  | 
4 | CN1CCN(CCCCOc2ccc(/C=C3\COc4ccccc4C3=O)cc2)CC1 | 10.4 | > 6.1 |  |  |  | 13 | 0.799 | 16.4 |  | Not Active |  | 
5 | CCN(CC)CCOc1ccccc1/C=C1\COc2ccccc2C1=O | 11.5 | > 2.64 |  |  |  | 65.3 | 0.176 | 43.8 |  | Not Active |  | 
6 | CN(C)CCCCCCOc1ccc(/C=C2\COc3ccccc3C2=O)cc1 | 9.12 | 12.1 |  |  |  | 12.8 | 0.712 | 3.22 | 39.1 |  |  | 
7 | CCN(CCCOc1ccc(/C=C2\COc3ccccc3C2=O)cc1)Cc1ccccc1 | 17.2 |  |  |  |  | 29.4 | 0.583 | 1.59 |  |  |  | 
8 | CN(C)CCCOc1ccccc1/C=C1\COc2ccccc2C1=O | 8.74 | > 1 |  |  |  | 75.1 | 0.116 | > 100 |  | Not Active |  | 
9 | CN(CCCOc1ccc(/C=C2\COc3ccccc3C2=O)cc1)Cc1ccccc1 | 19.3 | > 114 |  |  |  | 52.3 | 0.369 | 0.88 |  | Not Active |  | 
10 | O=C1/C(=C/c2ccc(OCCN3CCN(Cc4ccccc4)CC3)cc2)COc2ccccc21 | 31.5 | > 1.03 |  |  |  | 21 | 1.5 | 97.5 |  | Not Active |  | 
11 | CN(C)CCCOc1cccc(/C=C2\COc3ccccc3C2=O)c1 | 2.16 | 1940 | 25.7 | 1.53 | 39.3 | 4.97 | 0.435 | 0.0484 | 93.7 |  |  | 
12 | CN1CCN(CCCOc2ccc(/C=C3\COc4ccccc4C3=O)cc2)CC1 | 15.4 | > 4.41 |  |  |  | 10.1 | 1.53 | 22.7 |  | Not Active |  | 
13 | CCN(CC)CCCCOc1ccc(/C=C2\COc3ccccc3C2=O)cc1 | 4.61 | 18.5 | 14.1 | 0.801 | 11.3 | 6.1 | 0.756 | 2.86 | 52.9 |  |  | 
14 | CCN(CCOc1ccc(/C=C2\COc3ccccc3C2=O)cc1)Cc1ccccc1 | 49.4 | > 23.3 |  |  |  | 1.29 | 38.3 | 4.29 |  | Not Active |  | 
15 | CN1CCN(CCCCCCOc2ccc(/C=C3\COc4ccccc4C3=O)cc2)CC1 | 27.3 | > 16.1 |  |  |  | 32.3 | 0.843 | 6.24 |  | Not Active |  | 
16 | CCN(CC)CCCCCCOc1ccc(/C=C2\COc3ccccc3C2=O)cc1 | 4.83 | 13.1 | 1.85 | 2.3 | 4.25 | 3.75 | 1.29 | 2.9 | 37.8 |  |  | 
17 | CCN(CC)CCOc1ccc(/C=C2\COc3ccccc3C2=O)cc1 | 28.9 | 1220 | 3.29 | 7.17 | 23.6 | 1.03 | 28 | 0.0381 | 46.6 |  |  | 
18 | CN(C)CCCOc1ccc(/C=C2\COc3ccccc3C2=O)cc1 | 20.3 | > 2280 |  |  |  | 5.21 | 3.9 | 0.0438 |  | Not Active |  | 
19 | O=C1/C(=C/c2ccc(OCCCN3CCN(Cc4ccccc4)CC3)cc2)COc2ccccc21 | 89.5 | > 2.59 | 4.72 | > 21.2 |  | 1.02 | 87.8 | 38.6 |  | Not Active | Not Active | 
20 | O=C1/C(=C/c2ccc(OCCCCCCN3CCN(Cc4ccccc4)CC3)cc2)COc2ccccc21 |  | > 1 |  |  |  | 60.8 | > 1.65 | > 100 |  | Not Active |  | Not Active
21 | CCN(CC)CCCOc1cccc(/C=C2\COc3ccccc3C2=O)c1 | 1.03 | 3.55 |  |  |  | 14.1 | 0.0732 | 18.2 | 64.7 |  |  | 
22 | CCN(CC)CCOc1cccc(/C=C2\COc3ccccc3C2=O)c1 | 1.68 | 97.1 | 30.3 | 0.34 | 10.3 | 4.16 | 0.403 | 0.824 | 80 |  |  | 
23 | CCN(CC)CCCOc1ccc(/C=C2\COc3ccccc3C2=O)cc1 | 8.27 | 379 |  |  |  | 3.2 | 2.58 | 0.166 | 62.9 |  |  | 
24 | CCN(CCCCCCOc1ccc(/C=C2\COc3ccccc3C2=O)cc1)Cc1ccccc1 | 40 | > 1 |  |  |  | 17 | 2.36 | > 100 |  | Not Active |  | 
25 | CN(C)CCOc1ccccc1/C=C1\COc2ccccc2C1=O | 10 | > 1 |  |  |  | 65.3 | 0.154 | > 100 |  | Not Active |  | 
26 | CN(CCCCCCOc1ccc(/C=C2\COc3ccccc3C2=O)cc1)Cc1ccccc1 | 50.7 | > 1 | 40.9 | 0.489 | 20 | 1.77 | 28.7 | > 100 |  | Not Active |  | 
